{"source": "ChEMBL document CHEMBL1149653", "about": "“Hydroxyethylene isosteres of selective neuronal nitric oxide synthase inhibitors” (Bioorg Med Chem, 2007)", "key": {"[1]": {"assay": "Selectivity for nNOS over iNOS"}, "[2]": {"assay": "Selectivity for nNOS over eNOS"}, "Nitric oxide synthase 1": {"target": "Nitric oxide synthase 1 (Rattus norvegicus, UniProt P29476)", "sequence (P29476 whole entry)": "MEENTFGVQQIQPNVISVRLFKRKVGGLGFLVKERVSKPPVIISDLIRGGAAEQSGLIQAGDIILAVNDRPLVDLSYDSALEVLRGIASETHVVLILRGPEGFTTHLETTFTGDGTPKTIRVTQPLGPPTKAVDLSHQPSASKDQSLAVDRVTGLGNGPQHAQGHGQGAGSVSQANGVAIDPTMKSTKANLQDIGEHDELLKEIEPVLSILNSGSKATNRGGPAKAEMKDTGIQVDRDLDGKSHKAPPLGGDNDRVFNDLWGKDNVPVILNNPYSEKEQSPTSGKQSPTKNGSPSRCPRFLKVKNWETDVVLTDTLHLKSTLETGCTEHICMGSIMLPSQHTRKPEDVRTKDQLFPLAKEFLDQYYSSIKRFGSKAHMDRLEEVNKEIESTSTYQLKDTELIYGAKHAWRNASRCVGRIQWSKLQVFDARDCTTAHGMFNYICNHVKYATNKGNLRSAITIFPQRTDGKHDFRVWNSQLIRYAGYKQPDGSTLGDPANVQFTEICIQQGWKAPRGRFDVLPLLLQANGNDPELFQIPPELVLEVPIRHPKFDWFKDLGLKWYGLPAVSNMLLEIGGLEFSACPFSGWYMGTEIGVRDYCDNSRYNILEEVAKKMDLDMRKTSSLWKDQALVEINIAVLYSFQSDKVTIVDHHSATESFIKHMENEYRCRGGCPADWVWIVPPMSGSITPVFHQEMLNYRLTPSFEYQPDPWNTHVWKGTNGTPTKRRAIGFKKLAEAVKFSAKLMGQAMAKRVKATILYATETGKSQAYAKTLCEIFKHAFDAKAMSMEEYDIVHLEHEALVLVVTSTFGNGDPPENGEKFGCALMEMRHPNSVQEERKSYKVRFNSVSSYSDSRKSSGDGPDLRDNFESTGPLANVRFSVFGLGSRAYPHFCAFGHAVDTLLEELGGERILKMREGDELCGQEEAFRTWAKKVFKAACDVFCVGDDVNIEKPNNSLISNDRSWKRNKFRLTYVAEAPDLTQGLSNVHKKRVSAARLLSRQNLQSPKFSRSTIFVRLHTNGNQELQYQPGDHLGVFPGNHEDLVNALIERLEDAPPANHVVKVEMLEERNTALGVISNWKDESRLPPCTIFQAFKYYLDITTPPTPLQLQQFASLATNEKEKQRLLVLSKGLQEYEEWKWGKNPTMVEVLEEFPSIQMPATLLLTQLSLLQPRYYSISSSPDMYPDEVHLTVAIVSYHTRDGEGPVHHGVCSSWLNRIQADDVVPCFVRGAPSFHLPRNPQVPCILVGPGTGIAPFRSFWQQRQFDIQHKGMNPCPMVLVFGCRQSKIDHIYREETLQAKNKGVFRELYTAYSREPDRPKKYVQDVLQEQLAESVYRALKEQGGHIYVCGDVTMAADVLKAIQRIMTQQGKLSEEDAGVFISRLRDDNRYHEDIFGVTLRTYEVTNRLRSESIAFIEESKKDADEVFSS", "assay": "Inhibition of recombinant rat brain nNOS expressed in Escherichia coli"}, "Nitric oxide synthase 3": {"target": "T1, Nitric oxide synthase 3 (Bos taurus, UniProt P29473)", "T1 sequence (P29473 whole entry)": "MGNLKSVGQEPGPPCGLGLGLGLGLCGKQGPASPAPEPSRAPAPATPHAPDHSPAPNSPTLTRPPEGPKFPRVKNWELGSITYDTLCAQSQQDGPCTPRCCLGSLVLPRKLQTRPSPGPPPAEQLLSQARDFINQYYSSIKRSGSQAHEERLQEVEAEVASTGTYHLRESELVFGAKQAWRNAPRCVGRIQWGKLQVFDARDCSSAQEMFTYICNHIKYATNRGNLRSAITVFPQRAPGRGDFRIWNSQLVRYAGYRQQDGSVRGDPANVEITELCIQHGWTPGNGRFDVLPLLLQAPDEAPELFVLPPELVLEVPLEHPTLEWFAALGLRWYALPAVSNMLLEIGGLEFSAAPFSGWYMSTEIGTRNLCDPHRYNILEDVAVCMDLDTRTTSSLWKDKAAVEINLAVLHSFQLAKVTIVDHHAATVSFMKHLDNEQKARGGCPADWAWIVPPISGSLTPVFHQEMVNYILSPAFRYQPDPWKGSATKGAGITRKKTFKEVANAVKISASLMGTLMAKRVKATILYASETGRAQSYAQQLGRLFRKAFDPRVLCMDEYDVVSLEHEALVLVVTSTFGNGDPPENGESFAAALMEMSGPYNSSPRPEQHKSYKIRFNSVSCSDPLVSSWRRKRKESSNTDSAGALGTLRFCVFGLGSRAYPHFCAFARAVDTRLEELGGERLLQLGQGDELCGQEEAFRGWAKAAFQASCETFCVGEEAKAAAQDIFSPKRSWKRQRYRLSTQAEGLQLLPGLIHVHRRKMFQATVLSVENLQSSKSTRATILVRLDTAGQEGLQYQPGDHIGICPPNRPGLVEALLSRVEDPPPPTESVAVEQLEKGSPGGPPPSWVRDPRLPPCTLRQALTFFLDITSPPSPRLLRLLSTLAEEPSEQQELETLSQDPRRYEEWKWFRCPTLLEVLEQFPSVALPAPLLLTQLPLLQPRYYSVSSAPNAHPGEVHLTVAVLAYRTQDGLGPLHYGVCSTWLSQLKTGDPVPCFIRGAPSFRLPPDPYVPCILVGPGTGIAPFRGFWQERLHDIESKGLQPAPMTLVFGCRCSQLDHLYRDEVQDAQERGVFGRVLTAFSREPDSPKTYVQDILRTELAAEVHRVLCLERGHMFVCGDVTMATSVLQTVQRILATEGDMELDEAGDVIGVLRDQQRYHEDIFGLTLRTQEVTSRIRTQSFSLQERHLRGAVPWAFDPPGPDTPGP", "assay": "Inhibition of recombinant bovine eNOS expressed in Escherichia coli"}, "[3]": {"target": "T2, Nitric oxide synthase, inducible (Mus musculus, UniProt P29477)", "T2 sequence (P29477 whole entry)": "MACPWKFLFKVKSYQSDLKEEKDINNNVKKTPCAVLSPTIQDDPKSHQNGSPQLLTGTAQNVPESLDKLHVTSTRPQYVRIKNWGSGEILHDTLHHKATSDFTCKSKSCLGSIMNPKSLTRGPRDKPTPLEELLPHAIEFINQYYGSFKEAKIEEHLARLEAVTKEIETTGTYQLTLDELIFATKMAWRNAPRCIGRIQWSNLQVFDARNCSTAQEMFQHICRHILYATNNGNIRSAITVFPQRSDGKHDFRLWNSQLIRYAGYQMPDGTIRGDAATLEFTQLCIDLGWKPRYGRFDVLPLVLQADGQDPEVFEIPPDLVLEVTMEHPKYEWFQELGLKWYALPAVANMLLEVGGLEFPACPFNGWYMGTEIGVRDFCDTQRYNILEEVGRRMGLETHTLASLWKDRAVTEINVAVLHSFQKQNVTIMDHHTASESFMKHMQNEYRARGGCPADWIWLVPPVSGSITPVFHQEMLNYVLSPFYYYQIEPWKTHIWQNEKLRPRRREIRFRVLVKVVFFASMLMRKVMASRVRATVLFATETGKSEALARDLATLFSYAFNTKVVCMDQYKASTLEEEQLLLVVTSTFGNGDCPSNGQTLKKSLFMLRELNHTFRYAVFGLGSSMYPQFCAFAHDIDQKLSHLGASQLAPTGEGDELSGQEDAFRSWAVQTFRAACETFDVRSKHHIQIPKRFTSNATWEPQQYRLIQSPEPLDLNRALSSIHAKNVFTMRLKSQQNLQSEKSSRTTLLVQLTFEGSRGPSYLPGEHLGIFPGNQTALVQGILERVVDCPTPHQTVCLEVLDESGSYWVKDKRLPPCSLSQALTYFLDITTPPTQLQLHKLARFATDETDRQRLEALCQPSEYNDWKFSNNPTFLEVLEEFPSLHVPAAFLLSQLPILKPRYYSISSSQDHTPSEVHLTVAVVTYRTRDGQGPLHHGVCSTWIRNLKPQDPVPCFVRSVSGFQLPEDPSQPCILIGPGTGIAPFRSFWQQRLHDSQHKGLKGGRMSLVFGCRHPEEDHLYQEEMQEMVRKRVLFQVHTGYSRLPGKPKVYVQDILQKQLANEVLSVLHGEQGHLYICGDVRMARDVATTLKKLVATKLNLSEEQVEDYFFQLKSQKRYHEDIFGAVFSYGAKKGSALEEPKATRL", "assay": "Inhibition of recombinant mouse macrophage iNOS expressed in Escherichia coli", "method_in_brief": "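Enzyme purified from E. coli, added to start the reaction. Conditions: 30 °C, 100 mM Hepes pH 7.4, 10 µM L-arginine, 100 µM DTT, 100 µM NADPH, 6.5 µM H4B, […], no added Ca2+ or calmodulin. NO capture was read as the A400 rise over 1 min.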"}}}
{"smiles": "N=C(NCCC[C@H](N)C[C@@H](O)CCCN)N[N+](=O)[O-]", "values": [{"measurement": "Ratio IC50", "setting": "[1]", "result": 15}, {"measurement": "Ratio IC50", "setting": "[2]", "result": 59}]}
{"smiles": "N=C(NCCC[C@H](N)C[C@@H](O)CCN)N[N+](=O)[O-]", "values": [{"measurement": "Ratio IC50", "setting": "[1]", "result": 107}, {"measurement": "IC50", "setting": "Nitric oxide synthase 1", "result": 2.4, "unit": "µM"}, {"measurement": "Ki", "setting": "Nitric oxide synthase 1", "result": 0.29, "unit": "µM"}, {"measurement": "Ratio IC50", "setting": "[2]", "result": 475}, {"measurement": "IC50", "setting": "Nitric oxide synthase 3", "result": 1140, "unit": "µM"}, {"measurement": "IC50", "setting": "[3]", "result": 257, "unit": "µM"}]}
{"smiles": "N=C(NCCC[C@H](N)C[C@@H](O)CCCO)N[N+](=O)[O-]", "values": [{"measurement": "Ratio IC50", "setting": "[1]", "result": 2.1}, {"measurement": "Ratio IC50", "setting": "[2]", "result": 10.1}]}
{"smiles": "NC(=NCCC[C@H](N)C[C@@H](O)CCO)N[N+](=O)[O-]", "values": [{"measurement": "IC50", "setting": "Nitric oxide synthase 1", "result": 106, "unit": "µM"}, {"measurement": "IC50", "setting": "Nitric oxide synthase 3", "result": 1090, "unit": "µM"}, {"measurement": "IC50", "setting": "[3]", "result": 331, "unit": "µM"}]}
{"smiles": "NCC[C@@H](O)C[C@@H](N)CCCN=C(N)N[N+](=O)[O-]", "values": [{"measurement": "IC50", "setting": "Nitric oxide synthase 1", "result": 9.4, "unit": "µM"}, {"measurement": "Ki", "setting": "Nitric oxide synthase 1", "result": 1.1, "unit": "µM"}, {"measurement": "IC50", "setting": "Nitric oxide synthase 3", "result": 1340, "unit": "µM"}, {"measurement": "IC50", "setting": "[3]", "result": 167, "unit": "µM"}]}
{"smiles": "N=C(NCCC[C@H](N)C[C@H](O)CCO)N[N+](=O)[O-]", "values": [{"measurement": "Ratio IC50", "setting": "[1]", "result": 7.7}, {"measurement": "Ratio IC50", "setting": "[2]", "result": 9.9}]}
{"smiles": "N=C(NCCC[C@H](N)C[C@@H](O)CCO)N[N+](=O)[O-]", "values": [{"measurement": "Ratio IC50", "setting": "[1]", "result": 3.1}, {"measurement": "Ratio IC50", "setting": "[2]", "result": 10.2}]}
{"smiles": "NC(=NCCC[C@H](N)C[C@@H](O)CCCO)N[N+](=O)[O-]", "values": [{"measurement": "IC50", "setting": "Nitric oxide synthase 1", "result": 255, "unit": "µM"}, {"measurement": "IC50", "setting": "Nitric oxide synthase 3", "result": 2580, "unit": "µM"}, {"measurement": "IC50", "setting": "[3]", "result": 524, "unit": "µM"}]}
{"smiles": "N=C(NCCC[C@H](N)C[C@H](O)CCCO)N[N+](=O)[O-]", "values": [{"measurement": "Ratio IC50", "setting": "[1]", "result": 0.54}, {"measurement": "IC50", "setting": "Nitric oxide synthase 1", "result": 490, "unit": "µM"}, {"measurement": "Ratio IC50", "setting": "[2]", "result": 1.8}, {"measurement": "IC50", "setting": "Nitric oxide synthase 3", "result": 879, "unit": "µM"}, {"measurement": "IC50", "setting": "[3]", "result": 266, "unit": "µM"}]}
{"smiles": "NCCC[C@H](O)C[C@@H](N)CCCN=C(N)N[N+](=O)[O-]", "values": [{"measurement": "IC50", "setting": "Nitric oxide synthase 1", "result": 23.5, "unit": "µM"}, {"measurement": "Ki", "setting": "Nitric oxide synthase 1", "result": 2.8, "unit": "µM"}, {"measurement": "IC50", "setting": "Nitric oxide synthase 3", "result": 1390, "unit": "µM"}, {"measurement": "IC50", "setting": "[3]", "result": 361, "unit": "µM"}]}
{"smiles": "N=C(NCCC[C@H](N)C[C@H](O)CCCN)N[N+](=O)[O-]", "values": [{"measurement": "Ratio IC50", "setting": "[1]", "result": 33}, {"measurement": "IC50", "setting": "Nitric oxide synthase 1", "result": 6.8, "unit": "µM"}, {"measurement": "Ki", "setting": "Nitric oxide synthase 1", "result": 0.83, "unit": "µM"}, {"measurement": "Ratio IC50", "setting": "[2]", "result": 225}, {"measurement": "IC50", "setting": "Nitric oxide synthase 3", "result": 1530, "unit": "µM"}, {"measurement": "IC50", "setting": "[3]", "result": 313, "unit": "µM"}]}
{"smiles": "NC(=NCCC[C@H](N)C[C@H](O)CCO)N[N+](=O)[O-]", "values": [{"measurement": "IC50", "setting": "Nitric oxide synthase 1", "result": 168, "unit": "µM"}, {"measurement": "IC50", "setting": "Nitric oxide synthase 3", "result": 1660, "unit": "µM"}, {"measurement": "IC50", "setting": "[3]", "result": 1290, "unit": "µM"}]}
{"smiles": "N=C(NCCC[C@H](N)C[C@H](O)CCN)N[N+](=O)[O-]", "values": [{"measurement": "Ratio IC50", "setting": "[1]", "result": 18}, {"measurement": "Ratio IC50", "setting": "[2]", "result": 143}]}
